# Measured values reported in ChEMBL document CHEMBL2157904, “Identification of a novel Smoothened antagonist that potently suppresses Hedgehog signaling” (Bioorg Med Chem, 2012).
# The source made the active and inactive calls. The calls are words filed in the database; no cut-off is given here.
# Columns and labels:
# U2OS = assay: Antagonist activity at chimeric Smo 633 mutant expressed in U2OS cells coexpressing beta arrestin2-GFP assessed as inhibition of intracellular beta arrestin2-GFP aggregate formation at 5 uM after 6 hrs by confocal microscopy; format: functional, cell-based; details: Homo sapiens
# Procedure, shortened: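 Cells exposed to compound at 5 µM for 6 hours. Confocal imaging scored loss of intracellular βarr2-GFP vesicular aggregates.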
# Protein smoothened = Protein smoothened (Mus musculus, UniProt P56726); assay: Antagonist activity at Smo in mouse Shh-Light 2 cells assessed as inhibition of Shh-induced Gli1-reporter activity after 2 days by dual-luciferase reporter gene method; format: functional, cell-based, Shh Light II
# Procedure, shortened: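 Shh-LIGHT2 cells (clonal NIH3T3 line with stably integrated Gli-dependent firefly luciferase and constitutive Renilla luciferase) stimulated with purified Sonic Hedgehog at 50 ng/mL, with compound at increasing concentrations. Dual-luciferase read-out. Mean ± SEM.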
# [1] = Antiproliferative activity against Shh-stimulated C57BL/6 mouse granule cell precursor after 48 hrs by [3H]thymidine incorporation assay; format: functional
# Procedure, shortened: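 Primary cerebellar granule cell precursors taken from 7-day postnatal C57BL/6 mice. Treated 48 h with Shh plus compound at increasing concentrations, then [3H]-thymidine added for 16 h and incorporation measured. Curve-fit IC50, mean ± SEM, n = 3.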
# Mus musculus = assay: Inhibition of hair regrowth in eight week old C57BL/6 mouse at 0.5 mM topically administered daily on shaved and Nair depilated surface for 2 weeks; format: functional, organism-based
# Procedure, shortened: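 Female C57BL/6 mice aged eight weeks, in telogen, with dorsal skin shaved and then depilated with Nair for 2 min and rinsed. Compound at 0.5 mM in 95% acetone/5% DMSO, 30 µl applied topically to the depilated area daily for two weeks. Vehicle-treated controls. Brief 3% isoflurane anaesthesia during procedures.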
# [2] = target: Vasopressin V2 receptor (Homo sapiens) (UniProt P30518); assay: Antagonist activity at V2R expressed in U2OS cells coexpressing beta arrestin2-GFP assessed as inhibition of D-arginine vasopressin-induced intracellular beta arrestin2-GFP aggregate formation at 5 uM preincubated for 1 hr before agonist treatment measured after 6 hrs of agonist treatment by confocal microscopy; format: functional, cell-based
# Sequence of Vasopressin V2 receptor (Homo sapiens) (P30518 whole entry): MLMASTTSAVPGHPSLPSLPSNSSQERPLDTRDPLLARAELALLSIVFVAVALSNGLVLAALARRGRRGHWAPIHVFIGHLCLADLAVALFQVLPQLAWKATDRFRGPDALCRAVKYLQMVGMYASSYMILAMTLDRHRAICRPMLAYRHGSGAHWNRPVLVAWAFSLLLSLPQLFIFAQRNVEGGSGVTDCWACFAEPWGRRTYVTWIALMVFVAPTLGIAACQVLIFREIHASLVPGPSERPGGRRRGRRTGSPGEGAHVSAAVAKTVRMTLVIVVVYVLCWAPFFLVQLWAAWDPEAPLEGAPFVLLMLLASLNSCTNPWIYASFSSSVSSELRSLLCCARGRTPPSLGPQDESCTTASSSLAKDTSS
# Sequence of Protein smoothened (P56726 whole entry): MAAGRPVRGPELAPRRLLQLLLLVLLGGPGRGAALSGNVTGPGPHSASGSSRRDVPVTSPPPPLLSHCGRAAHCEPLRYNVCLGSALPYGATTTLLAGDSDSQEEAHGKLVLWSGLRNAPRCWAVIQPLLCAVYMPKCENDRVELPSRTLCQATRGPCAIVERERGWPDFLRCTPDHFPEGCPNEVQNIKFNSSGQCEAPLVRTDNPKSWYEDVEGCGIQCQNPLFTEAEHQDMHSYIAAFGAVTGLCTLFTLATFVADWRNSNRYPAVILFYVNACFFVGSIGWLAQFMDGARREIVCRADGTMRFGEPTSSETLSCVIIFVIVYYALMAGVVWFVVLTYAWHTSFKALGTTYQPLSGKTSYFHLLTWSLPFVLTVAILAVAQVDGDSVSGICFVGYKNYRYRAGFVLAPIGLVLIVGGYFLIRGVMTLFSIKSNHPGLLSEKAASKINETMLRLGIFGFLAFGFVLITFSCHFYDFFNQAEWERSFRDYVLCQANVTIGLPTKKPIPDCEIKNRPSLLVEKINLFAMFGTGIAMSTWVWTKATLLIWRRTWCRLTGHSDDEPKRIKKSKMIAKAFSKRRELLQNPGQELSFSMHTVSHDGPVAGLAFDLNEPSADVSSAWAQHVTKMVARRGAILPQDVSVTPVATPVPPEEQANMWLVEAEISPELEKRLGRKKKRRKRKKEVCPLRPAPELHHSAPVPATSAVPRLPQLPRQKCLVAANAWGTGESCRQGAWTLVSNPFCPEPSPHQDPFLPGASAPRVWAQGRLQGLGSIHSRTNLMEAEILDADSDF
SMILES,inhibition (U2OS),IC50 (Protein smoothened),IC50 [1],inhibition (Mus musculus),inhibition [2]
CCN(C)Cc1ccc(N2CCC(NC(=O)c3cccc(-c4cccnc4)c3)CC2)nc1,Active,,,,
O=C(NC1CCN(Cc2ccc(N3CCC(NC(=O)c4cccc(-c5cccnc5)c4)CC3)nc2)CC1)c1cccc(-c2cccnc2)c1,,2.6 nM,16.6 nM,Active,inactive
CS(=O)(=O)c1ccc(C(=O)Nc2ccc(Cl)c(-c3ccccn3)c2)c(Cl)c1 [VISMODEGIB],,,16.4 nM,,
CC1=C2C[C@H]3[C@@H](CC=C4C[C@@H](O)CC[C@@]43C)[C@@H]2CC[C@]12O[C@@H]1C[C@H](C)CN[C@H]1[C@H]2C [CYCLOPAMINE],Active,,414 nM,,inactive
